According to ChEMBL document CHEMBL2021854, “2-Aminopyrimidine based 4-aminoquinoline anti-plasmodial agents. Synthesis, biological activity, structure-activity relationship and mode of action studies” (Eur J Med Chem, 2012):

Key:
Human alphaherpesvirus 1 = experiment: Antiviral activity against HSV1 KOS infected in HEL cells assessed as inhibition of virus-induced cytopathogenicity after 4 days; assay type: functional, organism-based; details: Human alphaherpesvirus 1, KOS, 96 h
How it was run: (§1)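 Confluent HEL or HeLa monolayers infected with 100 CCID50 of virus in the presence of varying compound concentrations.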

Human alphaherpesvirus 2 = experiment: Antiviral activity against HSV2 G infected in HEL cells assessed as inhibition of virus-induced cytopathogenicity after 4 days; assay type: functional, organism-based; details: Human alphaherpesvirus 2, strain G, 96 h
How it was run: (§2)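 Confluent HEL, Vero or HeLa monolayers were inoculated with 100 CCID50 of virus in the presence of varying concentrations of compound. Cytopathicity was scored when it reached completion in untreated, virus-infected control cultures.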

[1] = system: Vesicular stomatitis virus; experiment: Antiviral activity against Vesicular stomatitis virus infected in HEL cells assessed as inhibition of virus-induced cytopathogenicity after 4 days; assay type: functional, organism-based; details: 96 h; how it was run: as §1
[2] = Cytotoxicity against human HEL cells assessed as minimum compound concentration required to causes microscopically detectable alteration of normal cell morphology; assay type: cell-based
How it was run: (§3)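 Confluent, non-proliferating cell cultures were exposed to the compounds. The endpoint was the minimum concentration producing a microscopically detectable alteration of normal cell morphology.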

Human betaherpesvirus 5 [3] = experiment: Antiviral activity against Cytomegalovirus AD-169 infected in HEL cells assessed as inhibition of virus plaque formation after 4 days; assay type: functional, organism-based; details: Human betaherpesvirus 5, AD169, HEL, 96 h
Human betaherpesvirus 5 [4] = experiment: Antiviral activity against Human cytomegalovirus Davis infected in HEL cells assessed as inhibition of virus plaque formation after 4 days; assay type: functional, organism-based; details: Human betaherpesvirus 5, Davis, 96 h
HeLa = experiment: Cytotoxicity against human HeLa cells assessed as cell viability by colorimetric formazan-based MTS assay
Plasmodium falciparum [5] = experiment: Antiplasmodial activity chloroquine-sensitive Plasmodium falciparum 3D7 infected in human A+ erythrocytes assessed as inhibition of [3H]-hypoxanthine incorporation after 24 hrs by scintillation counting; assay type: functional, organism-based
Plasmodium falciparum [6] = experiment: Antiplasmodial activity chloroquine-resistant Plasmodium falciparum K1 infected in human A+ erythrocytes assessed as inhibition of [3H]-hypoxanthine incorporation after 24 hrs by scintillation counting; assay type: functional, organism-based
Plasmodium falciparum [7] = experiment: Resistant factor, ratio of IC50 for chloroquine-resistant Plasmodium falciparum K1 to IC50 for chloroquine-sensitive Plasmodium falciparum 3D7; assay type: functional
How it was run: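 Resistance factor computed as IC50 against K1 divided by IC50 against 3D7, both from the [3H]hypoxanthine incorporation assay.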

[8] = Inhibition of beta-hematin formation assessed as Ferriprotoporphyrin IX biomineralisation at 1 mg/ml after 24 hrs; assay type: functional
How it was run: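 Hemin chloride (0.5 mg/ml in DMSO) mixed with 0.5 M sodium acetate buffer pH 4.4 and drug or solvent control, incubated 37 °C for 24 h. Pellet washed with DMSO to remove unreacted hemin, dissolved in 0.1 N NaOH, absorbance read at 405 nm; percent inhibition relative to control. Highest concentration tested 1 mg/ml.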

[9] = Cytotoxicity against cat CRFK cells assessed as cell viability by colorimetric formazan-based MTS assay; parameters: species or system Felis catus; details: CRFK cells
[10] = system: Feline infectious peritonitis virus; experiment: Antiviral activity against FIPV infected in cat CRFK cells assessed as inhibition of virus-induced cytopathic effect after 4 days by colorimetric formazan-based MTS assay; assay type: functional, cell-based; details: Alphacoronavirus 1, CRFK, 96 h
Felid alphaherpesvirus 1 = experiment: Antiviral activity against Feline herpesvirus infected in cat CRFK cells assessed as inhibition of virus-induced cytopathic effect after 4 days by colorimetric formazan-based MTS assay; assay type: functional, organism-based; details: Felid alphaherpesvirus 1, CRFK, 96 h
Human alphaherpesvirus 3 = experiment: Antiviral activity against […] expressing thymidine kinase infected in HEL cells assessed as reduction of virus plaque formation after 4 days; assay type: functional, cell-based; details: Human alphaherpesvirus 3, strain Oka vaccine, 96 h
[11] = Cytotoxicity against african green monkey Vero cells assessed as minimum compound concentration required to causes microscopically detectable alteration of normal cell morphology; assay type: cell-based; details: chlorocebus sabaeus; how it was run: as §3
Human respirovirus 3 = experiment: Antiviral activity against Parainfluenza-3 virus infected in african green monkey Vero cells assessed as inhibition of virus-induced cytopathogenicity after 4 days; assay type: functional, organism-based; details: Human respirovirus 3, Vero, 96 h; how it was run: as §2
[12] = system: Mammalian orthoreovirus 1; experiment: Antiviral activity against Reovirus-1 infected in african green monkey Vero cells assessed as inhibition of virus-induced cytopathogenicity after 4 days; assay type: functional, organism-based; details: Mammalian orthoreovirus 1, Vero, 96 h; how it was run: as §2
Sindbis virus = experiment: Antiviral activity against Sindbis virus infected in african green monkey Vero cells assessed as inhibition of virus-induced cytopathogenicity after 4 days; assay type: functional, organism-based; details: 96 h; how it was run: as §2
Coxsackievirus B4 [13] = experiment: Antiviral activity against Coxsackie virus B4 infected in african green monkey Vero cells assessed as inhibition of virus-induced cytopathogenicity after 4 days; assay type: functional, organism-based; details: Enterovirus B, 96 h; how it was run: as §2
Punta Toro virus = experiment: Antiviral activity against Punta Toro virus infected in african green monkey Vero cells assessed as inhibition of virus-induced cytopathogenicity after 4 days; assay type: functional, organism-based; details: 96 h; how it was run: as §2
[14] = Cytotoxicity against human HeLa cells assessed as minimum compound concentration required to causes microscopically detectable alteration of normal cell morphology; assay type: cell-based; how it was run: as §3
[15] = system: Vesicular stomatitis virus; experiment: Antiviral activity against Vesicular stomatitis virus infected in HeLa cells assessed as inhibition of virus-induced cytopathogenicity after 4 days; assay type: functional, organism-based; details: 96 h; how it was run: as §1
Coxsackievirus B4 [16] = experiment: Antiviral activity against Coxsackie virus B4 infected in human HeLa cells assessed as inhibition of virus-induced cytopathogenicity after 4 days; assay type: functional, organism-based; details: Enterovirus B, 96 h; how it was run: as §2
[17] = system: Respiratory syncytial virus; experiment: Antiviral activity against Respiratory syncytial virus infected in human HeLa cells assessed as inhibition of virus-induced cytopathogenicity after 4 days; assay type: functional, organism-based; details: 96 h; how it was run: as §2

## Nc1ccn(C[C@@H](CO)OCP(=O)(O)O)c(=O)n1 [CIDOFOVIR]
Human alphaherpesvirus 1
  EC50: 0.9 µM
Human alphaherpesvirus 2
  EC50: 0.9 µM
[1]
  EC50: > 250 µM
[2]
  MCC: > 317 µM
Human betaherpesvirus 5 [3]
  EC50: 0.369 µM
Human betaherpesvirus 5 [4]
  EC50: 0.102 µM
HeLa
  CC50: 50.8 µM

## CCOC(=O)c1c(C)nc(Nc2ccccc2Nc2ccnc3cc(Cl)ccc23)nc1-c1ccccc1
Plasmodium falciparum [5]
  IC50: 14.8 µM
Plasmodium falciparum [6]
  IC50: 27.3 µM
Plasmodium falciparum [7]
  Ratio IC50: 1.842
[8]
  inhibition: 53%

## CCOC(=O)c1c(C)nc(Nc2ccc(Nc3ccnc4cc(Cl)ccc34)cc2)nc1-c1ccccc1
Plasmodium falciparum [5]
  IC50: 0.644 µM
Plasmodium falciparum [6]
  IC50: 6.19 µM
Plasmodium falciparum [7]
  Ratio IC50: 9.6
[8]
  inhibition: 100%

## CCOC(=O)c1c(C)nc(NCCCCCCCCNc2ccnc3cc(Cl)ccc23)nc1-c1ccccc1
Plasmodium falciparum [5]
  IC50: 0.252 µM
Plasmodium falciparum [6]
  IC50: 0.516 µM
Plasmodium falciparum [7]
  Ratio IC50: 2.047
[8]
  inhibition: 56%

## N[C@H]1C(C(=O)O)=CC=C[C@@H]1O
[9]
  CC50: > 100 µg/mL
[10]
  EC50: 8.1 µg/mL
Felid alphaherpesvirus 1
  EC50: 5.2 µg/mL

## Cc1nc(NCCCNc2ccnc3cc(Cl)ccc23)nc(-c2ccccc2[N+](=O)[O-])c1C(=O)OC(C)C
Plasmodium falciparum [5]
  IC50: 1.96 µM
Plasmodium falciparum [6]
  IC50: 0.229 µM
Plasmodium falciparum [7]
  Ratio IC50: 0.1173
[8]
  inhibition: 89%

## CCOC(=O)c1c(C)nc(NCCCCCCCCCCCCNc2ccnc3cc(Cl)ccc23)nc1-c1ccccc1
Plasmodium falciparum [5]
  IC50: 0.265 µM
Plasmodium falciparum [6]
  IC50: 0.854 µM
Plasmodium falciparum [7]
  Ratio IC50: 3.22

## O=c1[nH]c(=O)n([C@H]2C[C@H](O)[C@@H](CO)O2)cc1/C=C/Br [BRIVUDINE]
[1]
  EC50: > 250 µM
[2]
  MCC: > 250 µM
HeLa
  CC50: 362 µM
Human alphaherpesvirus 3
  EC50: 0.019 µM

## Nc1ncnc2c1ncn2C[C@H](O)CO [(S)-DHPA]
[11]
  MCC: > 250 µM
Human respirovirus 3
  EC50: > 250 µM
[12]
  EC50: 250 µM
Sindbis virus
  EC50: > 250 µM
Coxsackievirus B4 [13]
  EC50: > 250 µM
Punta Toro virus
  EC50: > 250 µM
[14]
  MCC: > 250 µM
[15]
  EC50: 22 µM
Coxsackievirus B4 [16]
  EC50: 29 µM
[17]
  EC50: 6 µM

## Nc1nc(O)c2ncn(COC(CO)CO)c2n1 [GANCICLOVIR]
[1]
  EC50: > 100 µM
[2]
  MCC: > 100 µM
HeLa
  CC50: 222 µM
[9]
  CC50: > 100 µM
[10]
  EC50: > 100 µM
Felid alphaherpesvirus 1
  EC50: 4.1 µM

## C[C@H]1[C@H](OC(=O)CCC(=O)O)O[C@@H]2O[C@@]3(C)CC[C@H]4[C@H](C)CC[C@@H]1[C@@]24OO3 [ARTESUNATE]
Plasmodium falciparum [5]
  IC50: 0.0053 µM
Plasmodium falciparum [6]
  IC50: 0.0028 µM
Plasmodium falciparum [7]
  Ratio IC50: 0.5418
